Measured values of several laboratories.
Target: Maternal embryonic leucine zipper kinase (MELK, Homo sapiens, UniProt Q14680)

O=C(NCCCC1CCCCC1)c1ccc(CNC(=O)c2cnn(-c3ccccc3)c2C(F)(F)F)cc1 gave a remaining binding of 80% (cell-free assay, competition with immobilised ligand; 0.1 µM).
With O=C(NCC1CCOCC1)c1n[nH]cc1NC(=O)c1c(F)cccc1F the remaining binding was 69% (binding, competition with immobilised ligand; 1 µM).
With F[C@@H]1CCN(c2nccc(-c3cnn4ncccc34)n2)C1 the remaining binding was 100% (binding; 1 µM).
With CNC(=O)[C@@H]1CC[C@@H](n2c(-c3ccc4cnccc4c3)nc3ccc(C(=O)NCc4cccc(C(N)=O)c4)cc32)C1 the remaining binding was 78% (binding, competition with immobilised ligand; 1 µM).
For C[C@@H]1CCN(c2nccc(-c3cnn4ncccc34)n2)C1, the remaining binding was 48% (binding; 1 µM).
For O=C(NCCCN1CCOCC1)c1ccc(Nc2ncc(Cl)c(-c3ccc(Cl)s3)n2)cc1, the remaining binding was 69% (binding, competition with immobilised ligand; 1 µM).
The remaining binding of CC(=O)N1CCC(c2ccc(C(=O)NC3=NCCN3)cc2C(F)(F)F)CC1 is reported as 100% (cell-free assay, competition with immobilised ligand; 1 µM).
The remaining binding of FC(F)(F)Oc1cccc(-c2cnc3ccc(-c4ccncc4)nn23)c1 is reported as 56% (cell-free assay, competition with immobilised ligand; 5 µM).
CC1CCCN1c1nccc(-c2cnn3ncccc23)n1 (stereo not shown) has a remaining binding of 97% (binding; 1 µM).
The remaining binding of Cc1cnc(Nc2ccc(C(=O)N3CCC(N4CCCC4)CC3)cc2)nc1-c1cc2ccccc2s1 is reported as 81% (binding, competition with immobilised ligand; 1 µM).
c1cncc(-c2cccc(Nc3nccc(NC4CCCCC4)n3)c2)c1 has a remaining binding of 84% (binding, competition with immobilised ligand; 10 µM).
For N[C@H]1CCN(c2nccc(-c3cnn4ncccc34)n2)C1, the remaining binding was 69% (binding; 1 µM).
O=C(c1ccc(Nc2ncc(Cl)c(-c3ccc(Cl)s3)n2)cc1)N1CCC(N2CCCC2)CC1 gave a remaining binding of 54% (binding, competition with immobilised ligand; 1 µM).
The remaining binding of CN(C)c1nccc(-c2cnc3ncccn23)n1 is reported as 100% (binding; 1 µM).
The remaining binding of Cc1c(NC(=O)c2cc(C(N)=O)nc3cc(F)ccc23)c(C(F)(F)F)nn1Cc1ccc(C#N)cc1 is reported as 90% (cell-free assay, competition with immobilised ligand; 1 µM).
The remaining binding of c1cnn2ncc(-c3ccnc(N4CCC45COC5)n3)c2c1 is reported as 52% (binding; 1 µM).
O=S(=O)(NC1CCC(c2cc(F)ccc2F)(S(=O)(=O)c2ccc(Cl)cc2)CC1)C(F)(F)F (stereo not shown) gave a remaining binding of 69% (cell-free assay, competition with immobilised ligand; 1 µM).
For CN(CCCC(F)(F)F)c1nccc(-c2cnn3ncccc23)n1, the remaining binding was 94% (binding; 1 µM).
COc1ccc2c(c1)O[C@H](c1ccc(OC)c(OC)c1)C[C@@H]2NC(=O)C1(c2ccc3c(c2)OC(F)(F)O3)CC1 has a remaining binding of 78% (cell-free assay, competition with immobilised ligand; 1 µM).
For CCN1CCN(Cc2ccc(C(=O)Nc3ccc(C)c(Oc4ccc5c(c4)CC(=O)N5)c3)cc2C(F)(F)F)CC1, the remaining binding was 100% (binding, competition with immobilised ligand; 1 µM).
With CN(c1ccnc(CNc2nc(Nc3ccc4c(c3)CC(=O)N4)ncc2C(F)(F)F)n1)S(C)(=O)=O the remaining binding was 40% (cell-free assay, competition with immobilised ligand; 1 µM).
For C[C@@H](c1ccc(-n2cnc3c(N)ncnc32)cc1)N1CCc2nn(C)c(Cc3ccccc3)c2C1=O, the remaining binding was 93% (binding, competition with immobilised ligand; 0.1 µM).
